Experimental data from ChEMBL document CHEMBL2177015, “Bicyclization and tethering to albumin yields long-acting peptide antagonists” (J Med Chem, 2012).
Starred links: 1 amine or outer side, 2 acyl side, 3 side chain; linkers in the order of their positions; H or OH if unused. Positions of bridges follow the written chain, without caps; N, C: chain ends. Residues, ends and D or L forms follow the SMILES beside them. TBMB = c1c(C[*:1])cc(C[*:3])cc1C[*:2]; mXylylene = c1cc(C[*:1])cc(C[*:2])c1; pXylylene = c1cc(C[*:2])ccc1C[*:1]

Assays:
Albumin [1] = target: Albumin (Mus musculus, UniProt P07724); assay: Binding affinity to mouse serum albumin by fluorescence polarization assay; assay type: ADME
Sequence of Albumin (Mus musculus, UniProt P07724) (P07724 whole entry): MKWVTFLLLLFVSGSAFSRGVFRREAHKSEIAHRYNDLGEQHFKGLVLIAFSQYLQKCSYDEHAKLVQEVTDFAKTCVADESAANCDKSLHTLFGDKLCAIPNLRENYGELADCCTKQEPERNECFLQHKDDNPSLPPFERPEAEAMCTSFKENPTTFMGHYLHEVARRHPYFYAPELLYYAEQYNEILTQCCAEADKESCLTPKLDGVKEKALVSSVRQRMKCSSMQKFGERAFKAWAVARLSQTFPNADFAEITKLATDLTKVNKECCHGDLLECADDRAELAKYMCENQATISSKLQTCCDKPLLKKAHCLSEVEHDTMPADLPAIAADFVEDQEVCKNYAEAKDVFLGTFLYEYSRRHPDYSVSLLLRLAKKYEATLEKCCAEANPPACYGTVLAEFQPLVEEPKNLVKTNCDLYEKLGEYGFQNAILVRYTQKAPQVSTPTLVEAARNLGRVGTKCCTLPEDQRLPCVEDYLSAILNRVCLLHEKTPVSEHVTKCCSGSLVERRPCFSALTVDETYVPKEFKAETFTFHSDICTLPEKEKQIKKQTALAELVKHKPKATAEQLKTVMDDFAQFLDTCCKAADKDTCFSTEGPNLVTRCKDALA
Outline: (§1)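 Proteins serially diluted 3/2-fold in phosphate buffer (10 mM Na2HPO4, pH 7.4, 150 mM NaCl) and mixed 1:1 with fluorescein-labelled peptide. Incubated 30 min at room temperature, then fluorescence polarization read (excitation 480 nm, emission 535 nm). KD from nonlinear regression of anisotropy against total protein concentration using a quadratic binding equation. Done at 25 °C.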

Albumin [2] = target: Albumin (Homo sapiens, UniProt P02768); assay: Binding affinity to human serum albumin by fluorescence polarization assay; assay type: ADME; outline: as §1
Sequence of Albumin (Homo sapiens, UniProt P02768) (P02768 whole entry): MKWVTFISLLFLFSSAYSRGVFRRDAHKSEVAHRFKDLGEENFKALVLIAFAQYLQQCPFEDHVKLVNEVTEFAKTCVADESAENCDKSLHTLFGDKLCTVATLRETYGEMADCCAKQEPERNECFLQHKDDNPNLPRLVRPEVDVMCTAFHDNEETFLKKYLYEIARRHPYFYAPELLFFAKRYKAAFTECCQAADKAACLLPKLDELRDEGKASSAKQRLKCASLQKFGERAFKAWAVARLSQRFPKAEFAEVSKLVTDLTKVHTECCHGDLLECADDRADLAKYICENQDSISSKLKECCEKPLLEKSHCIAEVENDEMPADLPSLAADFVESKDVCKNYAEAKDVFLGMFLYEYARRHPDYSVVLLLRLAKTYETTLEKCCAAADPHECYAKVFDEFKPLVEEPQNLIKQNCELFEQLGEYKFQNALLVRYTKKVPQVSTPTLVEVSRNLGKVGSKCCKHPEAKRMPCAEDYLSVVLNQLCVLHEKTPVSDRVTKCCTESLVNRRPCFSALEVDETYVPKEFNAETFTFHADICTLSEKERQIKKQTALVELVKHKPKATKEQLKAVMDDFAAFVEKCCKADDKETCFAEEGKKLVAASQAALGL

[3] = Terminal half life in rabbit; assay type: ADME, organism-based, Oryctolagus cuniculus; settings: in vivo
[4] = Terminal half life in mouse; assay type: ADME, organism-based; settings: in vivo
Outline: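 Female BALB/c mice aged 7–9 weeks, given 200 μL of 50 μM in PBS intravenously; 2–3 mice per time point. EDTA plasma sampled up to 320 min or up to 48 h. Conjugate measured by reversed-phase UFLC with fluorescence detection (ex 490, em 525 nm) and by uPA-capture ELISA with antifluorescein detection. Data fitted to a two-compartment model; t1/2 β taken.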

Plasma [5] = assay: Drug degradation in mouse plasma at 50 uM after 24 hrs by RP-HPLC analysis; assay type: ADME, cell-free
Outline: (§2)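 Peptide spiked from 1 mM water stock into mouse plasma (final 50 μM) and incubated at 37 °C. Samples taken at 0, 24 and 48 h, mixed 1:1 with water containing 0.1% TFA and stored at −20 °C. Analysed by RP-HPLC on a C8 column with 220 nm absorbance; peaks identified by ESI-MS.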

[6] = target: T1, Urokinase-type plasminogen activator (Homo sapiens, UniProt P00749); assay: Inhibition of human uPA using H-Glu-Gly-Arg-pNA as substrate after 1 hr in presence of ovalbumin
Outline: (§3)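 Human urinary low-molecular-weight uPA (1.5 nM) with 2-fold inhibitor dilutions (8 μM to 1.95 nM) at 25 °C. Additive: 0.1% casein (±1.5 μM hSA or mSA), 0.1% ovA or 0.1% bSA. Substrate 50 μM H-Glu-Gly-Arg-pNA; A405 initial rates over 1 h. Ki from Kiapp corrected for substrate; means of ≥3.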

[7] = target: T1, Urokinase-type plasminogen activator; assay: Inhibition of human uPA using H-Glu-Gly-Arg-pNA as substrate after 1 hr in presence of bovine serum albumin; outline: as §3
[8] = target: T1, Urokinase-type plasminogen activator; assay: Inhibition of human uPA using H-Glu-Gly-Arg-pNA as substrate after 1 hr in presence of casein and mouse serum albumin; outline: as §3
[9] = target: T1, Urokinase-type plasminogen activator; assay: Inhibition of human uPA using H-Glu-Gly-Arg-pNA as substrate after 1 hr in presence of casein and human serum albumin; outline: as §3
[10] = target: T1, Urokinase-type plasminogen activator; assay: Inhibition of human uPA using H-Glu-Gly-Arg-pNA as substrate after 1 hr in presence of casein; outline: as §3
Plasma [11] = assay: (§4) Drug degradation in mouse plasma at 50 uM after 24 to 48 hrs by RP-HPLC analysis; assay type: ADME, cell-free; settings: 50 µM; outline: as §2
[12] = target: T1, Urokinase-type plasminogen activator; assay: Inhibition of human uPA; outline: as §3
[13] = as §4; assay type: ADME, cell-free; settings: read-out: Drug degradation; outline: as §2

**Q.** For `CC[C@H](C)[C@H](NC(=O)[C@H](CC(C)C)NC(=O)[C@H](CCCNC(=N)N)N[C@@H](CCCCN)C(=O)NCCCCN=[N+]=[N-])C(=O)N[C@@H](CCC(=O)O)C(=O)N[C@@H](CC(=O)O)C(=O)N[C@H](C(=O)N[C@H]1CSSC[C@@H](C(=O)N[C@@H](CC(C)C)C(=O)N[C@@H](Cc2c[nH]c3ccccc23)C(=O)N[C@@H](CCC(=O)O)C(=O)N[C@@H](CC(=O)O)C(=O)N[C@@H](CC(=O)O)C(=O)O)NC(=O)CNC(=O)[C@H](Cc2c[nH]c3ccccc23)NC(=O)[C@H](CCCNC(=N)N)NC(=O)[C@@H]2CCCN2C(=O)[C@H](CC(C)C)NC1=O)[C@@H](C)CC`, which Kd (Albumin [1]) is on record?
**A.** 24 nM

**Q.** And the Kd (Albumin [2])?
**A.** 321 nM

**Q.** With `CC[C@H](C)[C@H](NC(=O)[C@H](CC(=O)O)NC(=O)[C@H](CCC(=O)O)NC(=O)[C@H](CCSC)NC(=O)[C@H](CC(C)C)NC(=O)[C@H](CCCNC(=N)N)NC(=O)[C@@H](N)CCC(N)=O)C(=O)N[C@@H](CS)C(=O)N[C@@H](CC(C)C)C(=O)N1CCC[C@H]1C(=O)N[C@@H](CCCNC(=N)N)C(=O)N[C@@H](Cc1c[nH]c2ccccc12)C(=O)NCC(=O)N[C@@H](CS)C(=O)N[C@@H](CC(C)C)C(=O)N[C@@H](Cc1c[nH]c2ccccc12)C(=O)N[C@@H](CCC(=O)O)C(=O)N[C@@H](CC(=O)O)C(=O)N[C@@H](CC(=O)O)C(=O)N[C@@H](Cc1ccccc1)C(N)=O` as the compound, how does the half-life [3] read?
**A.** 68.5 h

**Q.** And the half-life [4]?
**A.** 19.7 h

**Q.** With `CC(C)[C@@H]1NC(=O)[C@H](CCC(=O)O)NC(=O)[C@H](Cc2ccc(O)cc2)NC(=O)[C@H](CCCNC(=N)N)NC(=O)[C@H](CO)NC(=O)[C@@H](NC(=O)[C@H](C)N)CSCc2cccc(c2)CSC[C@@H](C(N)=O)NC(=O)[C@H](CC(=O)O)NC1=O` (H-ACSRYEVDC-NH2; linker 2-9 via mXylylene) as the compound, how does the Stability (Plasma [5]) read?
**A.** Unstable

**Q.** Which Ki [6] does the source give for `CC(C)[C@@H]1NC(=O)[C@H](CCC(=O)O)NC(=O)[C@H](Cc2ccc(O)cc2)NC(=O)[C@H](CCCN=C(N)N)NC(=O)[C@H](CO)NC(=O)[C@@H](NC(=O)[C@H](C)N)CSCc2cc3cc(c2)CSC[C@H](NC(=O)[C@H](CC(=O)O)NC1=O)C(=O)N[C@@H](CCCN=C(N)N)C(=O)NCC(=O)N[C@@H](CCCN=C(N)N)C(=O)NCC(=O)N[C@@H](CO)C(=O)N[C@@H](C)C(=O)N[C@H](C(=O)NCC(N)=O)CSC3` (H-ACSRYEVDCRGRGSACG-NH2; linker 2-9-16 via TBMB) here?
**A.** 56 nM

**Q.** And the Ki [7]?
**A.** 53 nM

**Q.** And the Ki [8]?
**A.** 54 nM

**Q.** What about the Ki [9] of the same compound?
**A.** 60 nM

**Q.** What about the Ki [10] of the same compound?
**A.** 52 nM

**Q.** What about the Stability (Plasma [11]) of the same compound?
**A.** Unstable

**Q.** What about the Ki [12] of the same compound?
**A.** 53 nM

**Q.** For `CC(C)[C@@H]1NC(=O)[C@H](CCC(=O)O)NC(=O)[C@H](Cc2ccc(O)cc2)NC(=O)[C@H](CCCNC(=N)N)NC(=O)[C@H](CO)NC(=O)[C@@H](NC(=O)[C@H](C)N)CSCc2ccc(cc2)CSC[C@@H](C(=O)NCC(N)=O)NC(=O)[C@H](C)NC(=O)[C@H](CO)NC(=O)CNC(=O)[C@H](CCCNC(=N)N)NC(=O)CNC(=O)[C@H](CCCNC(=N)N)NC(=O)[C@H](CO)NC(=O)[C@H](CC(=O)O)NC1=O` (H-ACSRYEVDSRGRGSACG-NH2; linker 2-16 via pXylylene), which metabolised at 50 µM [13] is on record?
**A.** 60%

**Q.** Which Stability (Plasma [11]) does the source give for `CC(C)[C@H](NC(=O)[C@H](CCC(=O)O)NC(=O)[C@H](Cc1ccc(O)cc1)NC(=O)[C@H](CCCNC(=N)N)NC(=O)[C@H](CO)NC(=O)[C@H](CO)NC(=O)[C@H](C)N)C(=O)N[C@@H](CC(=O)O)C(=O)N[C@@H](CO)C(=O)N[C@@H](CCCNC(=N)N)C(=O)NCC(=O)N[C@@H](CCCNC(=N)N)C(=O)NCC(=O)N[C@@H](CO)C(=O)N[C@@H](C)C(=O)N[C@@H](CO)C(=O)NCC(N)=O` (H-ASSRYEVDSRGRGSASG-NH2) here?
**A.** Unstable

**Q.** For `C[C@@H]1NC(=O)[C@H](CO)NC(=O)CNC(=O)[C@H](CCCNC(=N)N)NC(=O)CNC(=O)[C@H](CCCNC(=N)N)NC(=O)[C@@H](N)CSCc2cccc(c2)CSC[C@@H](C(=O)NCC(N)=O)NC1=O` (H-CRGRGSACG-NH2; linker 1-8 via mXylylene), which Stability (Plasma [5]) is on record?
**A.** Unstable
